By inhibition is commonly meant the percentage by which the read-out fell short of the control.

The target in assay [1] is T1, Adenosine receptor A1 (Homo sapiens) (UniProt P30542).
T1 sequence (whole entry): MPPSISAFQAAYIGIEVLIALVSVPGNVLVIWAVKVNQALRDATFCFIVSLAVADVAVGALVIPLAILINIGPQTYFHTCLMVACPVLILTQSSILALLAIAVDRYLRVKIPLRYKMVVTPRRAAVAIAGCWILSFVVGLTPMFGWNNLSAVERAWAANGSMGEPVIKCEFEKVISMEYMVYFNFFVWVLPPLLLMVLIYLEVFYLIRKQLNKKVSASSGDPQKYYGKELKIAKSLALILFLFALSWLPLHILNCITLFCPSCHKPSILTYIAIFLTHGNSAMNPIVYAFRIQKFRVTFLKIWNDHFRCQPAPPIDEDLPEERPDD
Description: Allosteric enhancement of human adenosine A1 receptor expressed in CHO cells assessed as inhibition of forskolin-stimulated cAMP production at 10 uM preincubated for 10 mins followed by forskolin challenge measured after 5 mins by scintillation counting analysis relative to control. The class given is functional, cell-based. The method, boiled down: (§1)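 hA1-CHO cells (10⁶ cells/mL) in phosphate buffer with adenosine deaminase 1.0 IU/mL and Ro 20-1724 0.5 mM, preincubated 10 min at 37 °C. Compound added for 10 min, alone or at 100 nM with CCPA 1 pM. Forskolin 1 µM added for 5 min, stopped with cold 6% TCA. cAMP measured by [³H]-cAMP competition protein-binding assay; percent inhibition versus control; three experiments.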
(Changes in cAMP serve as a functional read-out for many G protein-coupled receptors.)

For assay [2], the target named is T1, Adenosine receptor A1 (Homo sapiens). Description: Potentiation of [3H]CCPA binding to human adenosine A1 receptor expressed in CHO cell membranes at 10 uM after 90 mins relative to [3H]CCPA-treated control.
Assay [3] has the same target. As to the kind of experiment: Potentiation of CCPA-induced displacement of [3H]-DPCPX from human adenosine A1 receptor expressed in CHO cell membranes at 10 uM after 90 mins relative to CCPA-treated control. The method, boiled down: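 CCPA (0.01 nM–1 µM) competition against [³H]DPCPX in hA1-CHO membranes, with or without compound at 10 µM. Nonspecific binding defined with 1 µM DPCPX. Ki calculated from IC50 by the Cheng-Prusoff equation; CCPA Ki shift given as fold change; three experiments.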

Assay [4] has the same target. As to the kind of experiment: Allosteric enhancement of human adenosine A1 receptor expressed in CHO cells assessed as inhibition of forskolin-stimulated cAMP production at 100 nM preincubated for 10 mins followed by forskolin challenge measured after 5 mins by scintillation counting analysis in presence of CCPA relative to control. The class given is functional, cell-based. The method, boiled down:
as §1

The target of assay [5] is T2, Adenosine receptor A3 (Homo sapiens) (UniProt P0DMS8).
T2 sequence (whole entry): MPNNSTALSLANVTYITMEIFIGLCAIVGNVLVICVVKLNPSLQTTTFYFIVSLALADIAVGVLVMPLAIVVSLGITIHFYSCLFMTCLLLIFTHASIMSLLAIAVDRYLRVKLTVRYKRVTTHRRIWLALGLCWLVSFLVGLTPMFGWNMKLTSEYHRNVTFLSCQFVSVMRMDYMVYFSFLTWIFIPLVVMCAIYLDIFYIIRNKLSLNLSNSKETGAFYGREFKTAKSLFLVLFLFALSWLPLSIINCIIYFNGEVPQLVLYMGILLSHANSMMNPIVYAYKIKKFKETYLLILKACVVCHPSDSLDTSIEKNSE
Description: Displacement of [3H]-MRE-3008-F20 from human adenosine A3 receptor expressed in CHO cell membranes at 10 uM by scintillation counting analysis relative to control. The method, boiled down: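 A3-expressing CHO membranes in 50 mM Tris-HCl, 10 mM MgCl₂, 1 mM EDTA pH 7.4 with 2 nM [³H]MRE-3008-F20. Incubated 120 min at 4 °C. Compound 10 µM in 1% DMSO final. Filtration and scintillation counting; percent inhibition of specific binding.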
For orientation: In a radioligand displacement assay an active substance lowers the binding of a labelled ligand.

For assay [6], the target named is Adenosine receptor A2a (Homo sapiens) (UniProt P29274). As to the kind of experiment: Displacement of [3H]-ZM241385 from human adenosine A2A receptor expressed in CHO cell membranes at 10 uM by scintillation counting analysis relative to control. The method, boiled down: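 A2A-expressing CHO membranes, pretreated with adenosine deaminase, in 50 mM Tris-HCl, 10 mM MgCl₂ pH 7.4 with 1 nM [³H]ZM 241385. Incubated 60 min at 4 °C. Compound 10 µM in 1% DMSO final. Filtration and scintillation counting; percent inhibition of specific binding.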

In assay [7] the target is T1, Adenosine receptor A1 (Homo sapiens). Description: Displacement of [3H]-DPCPX from human adenosine A1 receptor expressed in CHO cell membranes at 10 uM by scintillation counting analysis relative to control. The method, boiled down: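 hA1-CHO membranes, pretreated with adenosine deaminase, in 50 mM Tris-HCl pH 7.4 with 1 nM [³H]DPCPX. Incubated 120 min at 25 °C. Compound 10 µM added from 100-fold DMSO stock, 1% DMSO final. Bound ligand collected on glass-fibre filters and counted by scintillation; percent inhibition of specific binding.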

Adenosine receptor A2a (Homo sapiens), sequence (P29274 whole entry): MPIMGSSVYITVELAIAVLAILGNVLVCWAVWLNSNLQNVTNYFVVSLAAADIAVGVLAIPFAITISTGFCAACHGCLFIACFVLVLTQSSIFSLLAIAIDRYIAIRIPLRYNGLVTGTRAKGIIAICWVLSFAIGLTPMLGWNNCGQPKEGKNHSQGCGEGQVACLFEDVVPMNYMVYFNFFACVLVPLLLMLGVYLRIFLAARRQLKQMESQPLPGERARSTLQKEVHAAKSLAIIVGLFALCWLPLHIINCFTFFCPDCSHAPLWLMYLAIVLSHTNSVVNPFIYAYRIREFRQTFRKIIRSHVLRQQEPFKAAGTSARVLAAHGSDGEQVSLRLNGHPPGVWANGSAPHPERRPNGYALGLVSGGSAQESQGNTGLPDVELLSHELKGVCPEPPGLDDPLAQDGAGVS

Consider `Cc1c(-c2ccccc2)sc(N)c1C(=O)c1ccc(Cl)cc1`, for which the inhibition in assay [1] is 18%; in assay [4], 20%; in assay [5] it was 1%; in assay [6] it was 8%; in assay [7], 1%. In addition, the fold change (FC) in assay [2] and in assay [3] was 1.5 throughout.

For the molecule `CC(C)(C)Cc1c(-c2ccc3c(c2)OCO3)sc(N)c1C(=O)c1ccc(Cl)cc1`, the inhibition worked out at 61% in assay [1]; 59% in assay [4]; 1% in assay [5]; 1% in assay [6]; 1% in assay [7]. Further, the fold change (FC) in assay [2] amounted to 6.6; in assay [3], 5.2.

With `Cc1ccc(C(=O)c2c(N)sc(-c3ccccc3)c2CC(C)(C)C)cc1`, the inhibition came out at 62% in assay [1]; 61% in assay [4]; 1% in assay [5]; 6% in assay [6]; 1% in assay [7]. Further, the fold change (FC) in assay [2] is 6.7; in assay [3], 5.

Take `CC(C)(C)Cc1c(-c2ccc(Cl)cc2)sc(N)c1C(=O)c1ccc(Cl)cc1`: the inhibition in assay [1] is 57%; in assay [4] it was 58%; in assay [5] it was 1%; in assay [6], 1%; in assay [7], 1%. Moreover, the figures for the fold change (FC) in assay [2] and in assay [3] were 5.8 and 4, respectively.

Regarding `CC(C)(C)Cc1c(-c2cn[nH]c2)sc(N)c1C(=O)c1ccc(Cl)cc1`, the inhibition in assay [1] turned out to be 27%; in assay [4] it was 31%; in assay [5] it was 1%; in assay [6] it was 1%; in assay [7], 1%. Further, the fold change (FC) in assay [2] worked out at 2.5; in assay [3] it was 1.7.

In the case of `CC(C)(C)Cc1c(-c2ccccc2)sc(N)c1C(=O)c1ccc(Cl)cc1Cl`, the inhibition turned out to be 52% in assay [1]; 55% in assay [4]; 1% in assay [5]; 1% in assay [6]; 1% in assay [7]. The fold change (FC) in assay [2] amounted to 6.8; in assay [3], 4.4.

Turning to `CC(C)(C)Cc1c(-c2c(F)cccc2F)sc(N)c1C(=O)c1ccc(Cl)cc1`, the inhibition in assay [1] was 45%; in assay [4], 46%; in assay [5] it was 1%; in assay [6], 2%; in assay [7] it was 1%. Moreover, the values for the fold change (FC) in assay [2] and in assay [3] were 4.2 and 2.4, respectively.

With `Cc1ccc(C(=O)c2c(CC(C)(C)C)csc2N)cc1`, the inhibition in assay [1] is 38%; in assay [4] it was 35%; in assay [5], 1%; in assay [6], 1%; in assay [7], 1%. For the same molecule, the figures for the fold change (FC) in assay [2] and in assay [3] were 3.3 and 2, respectively.

Regarding `CC(C)(C)Cc1c(-c2ccoc2)sc(N)c1C(=O)c1ccc(Cl)cc1`, the inhibition in assay [1] worked out at 55%; in assay [4] it was 56%; in assay [5], 1%; in assay [6], 1%; in assay [7], 1%. The fold change (FC) worked out at 5.6 in assay [2] and 3.1 in assay [3].

Take `Cc1sc(N)c(C(=O)c2ccc(Cl)cc2)c1-c1ccccc1`: the inhibition in assay [1] was 16%; in assay [4], 21%; in assay [5], 1%; in assay [6] it was 1%; in assay [7], 1%. In addition, the figures for the fold change (FC) in assay [2] and in assay [3] were 1.4 and 1.6, respectively.

Consider `CC(C)(C)Cc1csc(N)c1C(=O)c1cccc(C(F)(F)F)c1`, for which the inhibition is 28% in assay [1]; 30% in assay [4]; 1% in assay [5]; 1% in assay [6]; 1% in assay [7]. Further, the values for the fold change (FC) in assay [2] and in assay [3] were 2.6 and 1.7, respectively.

Turning to `CC(C)(C)Cc1c(-c2cccc(F)c2F)sc(N)c1C(=O)c1ccc(Cl)cc1`, the inhibition in assay [1] was found to be 60%; in assay [4] it was 63%; in assay [5] it was 1%; in assay [6], 3%; in assay [7] it was 1%. Besides, the fold change (FC) in assay [2] came out at 6.1; in assay [3], 4.9.

For the molecule `CC(C)(C)Cc1csc(N)c1C(=O)c1ccc(Cl)cc1`, the inhibition in assay [1] was determined as 35%; in assay [4] it was 37%; in assay [5], 5%; in assay [6], 6%; in assay [7] it was 1%. Besides, the fold change (FC) in assay [2] came out at 3.9; in assay [3], 1.6.

As to `CC(C)(C)Cc1c(-c2cccs2)sc(N)c1C(=O)c1ccc(Cl)cc1`, the inhibition worked out at 58% in assay [1]; 62% in assay [4]; 1% in assay [5]; 2% in assay [6]; 1% in assay [7]. Further, the fold change (FC) was found to be 6.2 in assay [2] and 3.9 in assay [3].

For the molecule `COc1ccc(-c2sc(N)c(C(=O)c3ccc(Cl)cc3)c2C)cc1`, the inhibition in assay [1] is 24%; in assay [4] it was 22%; in assay [5], 1%; in assay [6] it was 1%; in assay [7], 1%. The figures for the fold change (FC) in assay [2] and in assay [3] were 2.1 and 1.8, respectively.

In the case of `CC(C)(C)Cc1c(-c2ccc(Cl)c(Cl)c2)sc(N)c1C(=O)c1ccc(Cl)cc1`, the inhibition turned out to be 59% in assay [1]; 61% in assay [4]; 1% in assay [5]; 1% in assay [6]; 1% in assay [7]. Also, the figures for the fold change (FC) in assay [2] and in assay [3] were 6 and 4.3, respectively.

On to `CC(C)(C)Cc1c(Br)sc(N)c1C(=O)c1ccc(Cl)c(Cl)c1`, for which the inhibition in assay [1] is 42%; in assay [4], 40%; in assay [5], 1%; in assay [6], 1%; in assay [7], 1%. Further, the fold change (FC) in assay [2] was 4.5; in assay [3] it was 4.

As to `CC(C)(C)Cc1csc(N)c1C(=O)c1cccc(Cl)c1`, the inhibition is 45% in assay [1]; 42% in assay [4]; 8% in assay [5]; 1% in assay [6]; 2% in assay [7]. For the same molecule, the fold change (FC) in assay [2] was 4.3; in assay [3], 1.5.

For `Cc1ccc(C(=O)c2c(N)sc(Br)c2CC(C)(C)C)cc1`, the inhibition in assay [1] was found to be 61%; in assay [4], 63%; in assay [5], 1%; in assay [6], 1%; in assay [7], 1%. In addition, the results for the fold change (FC) in assay [2] and in assay [3] were 6.4 and 4.3, respectively.

Turning to `CC(C)(C)Cc1c(-c2ccc(OC(F)(F)F)cc2)sc(N)c1C(=O)c1ccc(Cl)cc1`, the inhibition worked out at 56% in assay [1]; 55% in assay [4]; 1% in assay [5]; 1% in assay [6]; 1% in assay [7]. Besides, the fold change (FC) in assay [2] is 6.4; in assay [3] it was 4.6.
